Legend:
[1] = target: Delta-type opioid receptor (Rattus norvegicus, UniProt P33533); test: Binding affinity in competition with [3H]- DPDPE in Opioid receptor delta 1 binding to rat brain membrane
How it was run: (§1)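 Brains (minus cerebellum) of male Sprague–Dawley rats (200–250 g) were homogenized, preincubated 30 min at 25 °C and centrifuged twice at 43000g. Homogenate at 0.5% final was incubated with 0.5 nM [3H]CTOP (μ) or 1.0 nM [3H]DPDPE (δ) in 50 mM Tris-HCl pH 7.4 with 5 mM MgCl2, BSA 1 mg/mL and 100 μM PMSF, 120 min at 25 °C, in duplicate. Nonspecific binding was taken with 1 μM naloxone; bound label was filtered and scintillation counted; curves were fit by nonlinear least squares.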

Mu-type opioid receptor = Mu-type opioid receptor (Rattus norvegicus, UniProt P33535); test: Binding affinity in competition with [3H]- CTOP in Opioid receptor mu 1 binding to rat brain membrane; how it was run: as §1
Somatostatin receptor = test: Binding affinity in competition with [125I]- CGP-23996 in somatostatin receptor binding to rat brain membrane
How it was run: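 Rat whole-brain membranes (adult male Sprague–Dawley) at 1.0% final tissue were incubated with 0.2 nM [125I]CGP 23,996 and analogues at 100–0.3 μM. Buffer was 50 mM Tris pH 7.4 with 2.0 mg/mL BSA, 20 μg/mL bacitracin and 5 mM MgCl2. Incubation ran 1 h at 37 °C and ended by rapid filtration through BSA-soaked GF/B filters.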

[2] = target: Opioid receptors; mu & delta (Rattus norvegicus) (UniProt P33533+P33535); test: Ratio of selective binding affinity of mu receptor to that of delta opioid receptor; assay type: protein assay
[3] = Ratio of selective binding affinity of mu receptor to that of somatostatin receptor

Chain of Opioid receptors; mu & delta (Rattus norvegicus) (P33533 whole entry, looked up): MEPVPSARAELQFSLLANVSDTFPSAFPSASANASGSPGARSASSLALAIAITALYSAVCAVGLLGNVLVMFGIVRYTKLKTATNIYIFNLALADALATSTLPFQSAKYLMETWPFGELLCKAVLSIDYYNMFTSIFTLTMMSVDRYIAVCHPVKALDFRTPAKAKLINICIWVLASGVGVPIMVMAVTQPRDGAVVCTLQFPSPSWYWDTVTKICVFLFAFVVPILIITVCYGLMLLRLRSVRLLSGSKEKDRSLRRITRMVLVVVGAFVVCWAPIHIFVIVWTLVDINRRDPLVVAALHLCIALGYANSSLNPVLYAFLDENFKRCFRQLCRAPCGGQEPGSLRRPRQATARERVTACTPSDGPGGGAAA
Chain of Opioid receptors; mu & delta (Rattus norvegicus) (P33535 whole entry, looked up): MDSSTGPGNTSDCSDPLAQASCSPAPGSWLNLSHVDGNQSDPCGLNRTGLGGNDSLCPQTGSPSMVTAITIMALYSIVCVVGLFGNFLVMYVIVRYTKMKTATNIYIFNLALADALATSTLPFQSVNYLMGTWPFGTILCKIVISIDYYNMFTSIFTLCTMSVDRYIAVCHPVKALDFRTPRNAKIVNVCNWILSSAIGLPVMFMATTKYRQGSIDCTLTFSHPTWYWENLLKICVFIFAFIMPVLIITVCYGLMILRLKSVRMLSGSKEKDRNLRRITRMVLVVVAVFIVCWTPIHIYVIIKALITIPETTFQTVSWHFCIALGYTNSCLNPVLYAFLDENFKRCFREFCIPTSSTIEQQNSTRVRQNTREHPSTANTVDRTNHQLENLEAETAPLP
Chain of Delta-type opioid receptor (P33533 whole entry): as the sequence (P33533 whole entry, looked up) above
Chain of Mu-type opioid receptor (P33535 whole entry): as the sequence (P33535 whole entry, looked up) above

| Compound | IC50 [1] | IC50 (Mu-type opioid receptor) | IC50 (Somatostatin receptor) | further results |
| --- | --- | --- | --- | --- |
| C[C@@H](O)[C@H](NC(=O)[C@H]1NC(=O)[C@H]([C@@H](C)O)NC(=O)[C@H](CCCN=C(N)N)NC(=O)[C@@H](Cc2c[nH]c3ccccc23)NC(=O)[C@H](Cc2ccc(O)cc2)NC(=O)[C@@H](NC(=O)[C@H](N)Cc2ccccc2)CSSC1(C)C)C(N)=O | 5.31 µM | 0.0021 µM | – | – |
| C[C@@H](O)[C@H](NC(=O)[C@H]1NC(=O)[C@H]([C@@H](C)O)NC(=O)[C@H](CCCN)NC(=O)[C@@H](Cc2c[nH]c3ccccc23)NC(=O)[C@H](Cc2ccc(O)cc2)NC(=O)[C@@H](NC(=O)[C@H](N)Cc2ccccc2)CSSC1(C)C)C(N)=O | 5.6 µM | – | – | – |
| C[C@@H](O)[C@H](NC(=O)[C@H]1NC(=O)[C@H](CC(N)=O)NC(=O)[C@H](Cc2ccccc2)NC(=O)[C@@H](NC(=O)[C@H](N)Cc2ccc(O)cc2)CSSC1(C)C)C(N)=O | ≥ 10 µM | 7.47 µM | – | – |
| C[C@@H](O)[C@H](NC(=O)[C@@H]1NC(=O)[C@H]([C@@H](C)O)NC(=O)[C@@H](Cc2c[nH]c3ccccc23)NC(=O)[C@H](Cc2ccc(O)cc2)NC(=O)[C@@H](NC(=O)[C@H](N)Cc2ccccc2)CSSC1(C)C)C(N)=O | 7.82 µM | 10 µM | – | – |
| C[C@@H](O)[C@H](NC(=O)[C@H]1NC(=O)[C@H](CC(N)=O)NC(=O)[C@H](Cc2ccc(O)cc2)NC(=O)[C@@H](NC(=O)[C@H](N)Cc2ccccc2)CSSC1(C)C)C(N)=O | > 10 µM | – | – | – |
| C[C@@H](O)[C@@H]1NC(=O)[C@H](CCCCN)NC(=O)C(Cc2c[nH]c3ccccc23)NC(=O)[C@H](Cc2ccc(O)cc2)NC(=O)[C@@H](NC(=O)[C@H](N)Cc2ccccc2)CSSC(C)(C)[C@@H](C(=O)N[C@@H](CC(N)=O)C(N)=O)NC1=O (stereo in doubt) [listing 1 of 3 here] | > 10 µM | 0.13 µM | – | – |
| C[C@@H](O)[C@@H]1NC(=O)[C@H](CCCCN)NC(=O)C(Cc2c[nH]c3ccccc23)NC(=O)[C@H](Cc2ccc(O)cc2)NC(=O)[C@@H](NC(=O)[C@H](N)Cc2ccccc2)CSSC(C)(C)[C@@H](C(=O)N[C@@H](CC(N)=O)C(N)=O)NC1=O (stereo in doubt) [listing 2 of 3 here] | – | – | 1.801 µM | – |
| C[C@@H](O)[C@@H]1NC(=O)[C@H](CCCCN)NC(=O)C(Cc2c[nH]c3ccccc23)NC(=O)[C@H](Cc2ccc(O)cc2)NC(=O)[C@@H](NC(=O)[C@H]2Cc3ccccc3CN2)CSSC(C)(C)[C@@H](C(=O)N[C@@H](CO)C(N)=O)NC1=O (stereo in doubt) [listing 1 of 3 here] | 3.83 µM | 0.0078 µM | – | – |
| C[C@@H](O)[C@@H]1NC(=O)[C@H](CCCCN)NC(=O)C(Cc2c[nH]c3ccccc23)NC(=O)[C@H](Cc2ccc(O)cc2)NC(=O)[C@@H](NC(=O)[C@H]2Cc3ccccc3CN2)CSSC(C)(C)[C@@H](C(=O)N[C@@H](CO)C(N)=O)NC1=O (stereo in doubt) [listing 2 of 3 here] | – | – | 1.499 µM | – |
| C[C@@H](O)[C@H](NC(=O)[C@H]1NC(=O)[C@H](CCCCN)NC(=O)C(Cc2c[nH]c3ccccc23)NC(=O)[C@@H](Cc2ccc(O)cc2)NC(=O)[C@@H](NC(=O)[C@H]2Cc3ccccc3CN2)CSSC1(C)C)C(N)=O (stereo in doubt) [listing 1 of 2 here] | > 10 µM | 9.41 µM | – | – |
| C[C@@H](O)[C@H](NC(=O)[C@H]1NC(=O)[C@H](CCCCN)NC(=O)C(Cc2c[nH]c3ccccc23)NC(=O)[C@@H](Cc2ccc(O)cc2)NC(=O)[C@@H](NC(=O)[C@H]2Cc3ccccc3CN2)CSSC1(C)C)C(N)=O (stereo in doubt) [listing 2 of 2 here] | – | – | 13.61 µM | – |
| C[C@@H](O)[C@H](NC(=O)[C@H]1NC(=O)[C@H]([C@@H](C)O)NC(=O)[C@H](CCCCN)NC(=O)C(Cc2c[nH]c3ccccc23)NC(=O)[C@@H](Cc2ccc(O)cc2)NC(=O)[C@@H](NC(=O)[C@H]2Cc3ccccc3CN2)CSSC1(C)C)C(N)=O (stereo in doubt) | – | – | 0.949 µM | – |
| C[C@@H](O)[C@H](NC(=O)[C@H]1NC(=O)[C@H]([C@@H](C)O)NC(=O)[C@H](CCCN)NC(=O)C(Cc2c[nH]c3ccccc23)NC(=O)[C@@H](Cc2ccc(O)cc2)NC(=O)[C@@H](NC(=O)[C@H]2Cc3ccccc3CN2C(=O)CN)CSSC1(C)C)C(N)=O (stereo in doubt) [listing 1 of 2 here] | 5.35 µM | 0.278 µM | – | – |
| C[C@@H](O)[C@H](NC(=O)[C@H]1NC(=O)[C@H]([C@@H](C)O)NC(=O)[C@H](CCCN)NC(=O)C(Cc2c[nH]c3ccccc23)NC(=O)[C@@H](Cc2ccc(O)cc2)NC(=O)[C@@H](NC(=O)[C@H]2Cc3ccccc3CN2C(=O)CN)CSSC1(C)C)C(N)=O (stereo in doubt) [listing 2 of 2 here] | – | – | 19.408 µM | – |
| C[C@@H](O)[C@H](NC(=O)[C@H]1NC(=O)[C@H]([C@@H](C)O)NC(=O)[C@H](CCCCN)NC(=O)C(Cc2c[nH]c3ccccc23)NC(=O)[C@H](Cc2ccc(O)cc2)NC(=O)[C@@H](NC(=O)C(N)Cc2c[nH]c3ccccc23)CSSC1(C)C)C(N)=O (stereo in doubt) [listing 1 of 2 here] | > 10 µM | 0.0063 µM | – | – |
| C[C@@H](O)[C@H](NC(=O)[C@H]1NC(=O)[C@H]([C@@H](C)O)NC(=O)[C@H](CCCCN)NC(=O)C(Cc2c[nH]c3ccccc23)NC(=O)[C@H](Cc2ccc(O)cc2)NC(=O)[C@@H](NC(=O)C(N)Cc2c[nH]c3ccccc23)CSSC1(C)C)C(N)=O (stereo in doubt) [listing 2 of 2 here] | – | – | 1.599 µM | – |
| C[C@@H](O)[C@H](NC(=O)[C@@H]1NC(=O)[C@H](CCCCN)NC(=O)C(Cc2c[nH]c3ccccc23)NC(=O)[C@H](Cc2ccc(O)cc2)NC(=O)[C@@H](NC(=O)[C@@H](N)Cc2ccccc2)CSSC1(C)C)C(N)=O (stereo in doubt) [listing 1 of 2 here] | > 10 µM | – | – | – |
| C[C@@H](O)[C@H](NC(=O)[C@@H]1NC(=O)[C@H](CCCCN)NC(=O)C(Cc2c[nH]c3ccccc23)NC(=O)[C@H](Cc2ccc(O)cc2)NC(=O)[C@@H](NC(=O)[C@@H](N)Cc2ccccc2)CSSC1(C)C)C(N)=O (stereo in doubt) [listing 2 of 2 here] | – | – | 6.103 µM | – |
| C[C@@H](O)[C@@H]1NC(=O)[C@H](CCCCN)NC(=O)C(Cc2c[nH]c3ccccc23)NC(=O)[C@H](Cc2ccc(O)cc2)NC(=O)[C@@H](NC(=O)[C@H](N)Cc2ccccc2)CSSC(C)(C)[C@@H](C(N)=O)NC1=O (stereo in doubt) [listing 1 of 2 here] | > 10 µM | 0.115 µM | – | – |
| C[C@@H](O)[C@@H]1NC(=O)[C@H](CCCCN)NC(=O)C(Cc2c[nH]c3ccccc23)NC(=O)[C@H](Cc2ccc(O)cc2)NC(=O)[C@@H](NC(=O)[C@H](N)Cc2ccccc2)CSSC(C)(C)[C@@H](C(N)=O)NC1=O (stereo in doubt) [listing 2 of 2 here] | – | – | 1.942 µM | – |
| C[C@@H](O)[C@@H]1NC(=O)[C@H](CCCCN)NC(=O)C(Cc2c[nH]c3ccccc23)NC(=O)[C@H](Cc2ccc(O)cc2)NC(=O)[C@@H](NC(=O)[C@H](N)Cc2ccccc2)CSSC(C)(C)[C@@H](C(=O)N[C@@H](CC(=O)O)C(N)=O)NC1=O (stereo in doubt) [listing 1 of 2 here] | > 10 µM | 3.47 µM | – | – |
| C[C@@H](O)[C@@H]1NC(=O)[C@H](CCCCN)NC(=O)C(Cc2c[nH]c3ccccc23)NC(=O)[C@H](Cc2ccc(O)cc2)NC(=O)[C@@H](NC(=O)[C@H](N)Cc2ccccc2)CSSC(C)(C)[C@@H](C(=O)N[C@@H](CC(=O)O)C(N)=O)NC1=O (stereo in doubt) [listing 2 of 2 here] | – | – | 8.3 µM | – |
| C[C@@H](O)[C@@H]1NC(=O)[C@H](CCCCN)NC(=O)C(Cc2c[nH]c3ccccc23)NC(=O)[C@H](Cc2ccc(O)cc2)NC(=O)[C@@H](NC(=O)[C@H](N)Cc2ccccc2)CSSC(C)(C)[C@@H](C(=O)N[C@@H](CO)C(N)=O)NC1=O (stereo in doubt) [listing 1 of 2 here] | – | – | 1.888 µM | – |
| CN[C@H](Cc1ccccc1)C(=O)N[C@H]1CSSC(C)(C)[C@@H](C(=O)N[C@H](C(N)=O)[C@@H](C)O)NC(=O)[C@H]([C@@H](C)O)NC(=O)[C@H](CCCN)NC(=O)C(Cc2c[nH]c3ccccc23)NC(=O)[C@H](Cc2ccc(O)cc2)NC1=O (stereo in doubt) [listing 1 of 2 here] | > 10 µM | 0.284 µM | – | – |
| CN[C@H](Cc1ccccc1)C(=O)N[C@H]1CSSC(C)(C)[C@@H](C(=O)N[C@H](C(N)=O)[C@@H](C)O)NC(=O)[C@H]([C@@H](C)O)NC(=O)[C@H](CCCN)NC(=O)C(Cc2c[nH]c3ccccc23)NC(=O)[C@H](Cc2ccc(O)cc2)NC1=O (stereo in doubt) [listing 2 of 2 here] | – | – | 8.054 µM | – |
| C[C@@H](O)[C@@H]1NC(=O)[C@H](CCCN)NC(=O)C(Cc2c[nH]c3ccccc23)NC(=O)[C@H](Cc2ccc(O)cc2)NC(=O)[C@@H](NC(=O)[C@H](N)Cc2ccccc2)CSSC(C)(C)[C@@H](C(N)=O)NC1=O (stereo in doubt) [listing 1 of 2 here] | > 10 µM | 0.187 µM | – | – |
| C[C@@H](O)[C@@H]1NC(=O)[C@H](CCCN)NC(=O)C(Cc2c[nH]c3ccccc23)NC(=O)[C@H](Cc2ccc(O)cc2)NC(=O)[C@@H](NC(=O)[C@H](N)Cc2ccccc2)CSSC(C)(C)[C@@H](C(N)=O)NC1=O (stereo in doubt) [listing 2 of 2 here] | – | – | 47.273 µM | – |
| C[C@@H](O)[C@@H]1NC(=O)[C@H](CCCCN)NC(=O)C(Cc2c[nH]c3ccccc23)NC(=O)[C@H](Cc2ccc(O)cc2)NC(=O)[C@@H](NC(=O)[C@H](N)Cc2ccccc2)CSSC(C)(C)[C@@H](C(=O)N[C@@H](CC(N)=O)C(N)=O)NC1=O (stereo in doubt) [listing 3 of 3 here] | – | – | – | Ratio [2]: > 77; Ratio [3]: 6.3 |
| C[C@@H](O)[C@@H]1NC(=O)[C@H](CCCCN)NC(=O)C(Cc2c[nH]c3ccccc23)NC(=O)[C@H](Cc2ccc(O)cc2)NC(=O)[C@@H](NC(=O)[C@H](N)Cc2ccccc2)CSSC(C)(C)[C@@H](C(=O)N[C@@H](CO)C(N)=O)NC1=O (stereo in doubt) [listing 2 of 2 here] | – | – | – | Ratio [2]: > 490; Ratio [3]: 94 |
| C[C@@H](O)[C@@H]1NC(=O)[C@H](CCCCN)NC(=O)C(Cc2c[nH]c3ccccc23)NC(=O)[C@H](Cc2ccc(O)cc2)NC(=O)[C@@H](NC(=O)[C@H]2Cc3ccccc3CN2)CSSC(C)(C)[C@@H](C(=O)N[C@@H](CO)C(N)=O)NC1=O (stereo in doubt) [listing 3 of 3 here] | – | – | – | Ratio [2]: 491; Ratio [3]: 192 |
